Test results reported in publication PMC7271596 (Haematologica, 2019).

Columns and labels:
[1] = test system: SKM1 cells; assay: Apoptosis, Annexin V-positive cells at day 3; assay type: cell-based, human; conditions: SKM1, day 3, IC10 APR and/or IC50 AZA
In short: (§1)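 Human myeloid lines in RPMI 1640 with 10% FBS, 1% penicillin/streptomycin and 1% GlutaMAX. Log-phase cells seeded at 2x10^5/mL. Drugs added once at day 0: IC10 APR, IC50 AZA, or both at these concentrations. Annexin V-positive cells scored at day 3. Results given as means ± SD; Mann-Whitney test, two-sided.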

[2] = test system: SKM1 cells; assay: Cytotoxicity; assay type: cell-based, human
[3] = test system: primary cells from MDS/AML patients; assay: Clonogenic assay in semi-solid medium; assay type: cell-based, human; conditions: 14 days, 34 MDS/AML patient samples
[4] = test system: HL60 cells; assay: Cytotoxicity; assay type: cell-based; conditions: Homo sapiens, HL-60, 72 h, read-out: IC50 (proliferation)
[5] = test system: SKM1 cells; assay: Cell cycle distribution 24 hours after treatment; assay type: cell-based, human; conditions: SKM1, 24 hours after exposure, IC10 APR with or without IC50 AZA
[6] = test system: SKM1, K562, KG1a, THP-1, and HL60 cell lines; assay: Apoptosis, Annexin V-positive cells at day 3, five cell lines; assay type: cell-based, human; conditions: IC10 APR alone, day 3, cell lines tested
In short: as §1

[7] = test system: SKM1 cell line; assay: Transcriptomic analysis; assay type: cell-based, human; conditions: IC10 APR vs untreated SKM1 cells, GSEA
[8] = test system: SKM1, K562, KG1a, THP-1, and HL60 cell lines; assay: Cytotoxicity; assay type: cell-based, human; conditions: all of the cell lines tested (SKM1, K562, KG1a, THP-1, HL60)
[9] = test system: SKM1, K562, KG1a, THP-1, and HL60 cell lines; assay: Cell cycle distribution 24 hours after treatment, five cell lines; assay type: cell-based, human; conditions: IC10 APR alone, various cell lines tested

Row | Molecule | apoptotic cells (Annexin V-positive) [1] | IC50 ([2]; Homo sapiens, SKM-1, 72 h, read-out: IC50 (proliferation)) | reduction of myeloid and erythroid colony growth [3] | IC50 [4] | cells in G0/G1 phase [5] | induction of apoptosis [6] | ROS-induced genes NES ([7]; 18 hours) | early apoptotic program NES [7] | p53 pathway Normalized Enrichment Score (NES) [7] | 50% inhibitory concentrations (IC50), cell proliferation [8] | effect on cell cycle distribution [9] | IC50 fold lower for the SKM1 cell line compared to the other AML lines ([2]; SKM1 vs K562, KG1a, THP-1, HL60) | effect on SKM1 cell proliferation ([2]; FLT3-L on its own, 0.1 to 100 ng/mL)
1 | Nc1ncn([C@@H]2O[C@H](CO)[C@@H](O)[C@H]2O)c(=O)n1 [AZA, 5-azacitidine] | 19% | 540 nM | 30% | 4500 nM | – | – | – | – | – | – | – | – | –
2 | COCC1(CO)C(=O)C2CCN1CC2 (centres unmarked) [APR, PRIMA-1^Met] | – | – | approximately 60% | – | 62% | did not induce apoptosis | 1.2 | 1.1 | 1.2 | in the micromolar range | did not affect the cell cycle distribution | at least 2 fold | –
3 | FLT3-L: FLT3 ligand from PeproTech (protein, UniProt P49771 27-235, looked up) Fms-related tyrosine kinase 3 …: TQDCSFQHSPISSDFAVKIRELSDYLLQDYPVTVASNLQDEELCGGLWRLVLAQRWMERLKTVAGSKMQGLLERVNTEIHFVTKCAFQPPPSCLRFVQTNISRLLQETSEQLVALKPWITRQNFSRCLELQCQPDSSTLPPPWSPRPLEATAPTAPQPPLLLLLLLPVGLLLLAAAWCLHWQRTRRRTPRPGEQVPPVPSPQDLLLVEH | – | – | – | – | – | – | – | – | – | – | – | – | did not affect SKM1 cell proliferation
